Test results reported in ChEMBL document CHEMBL1124167, “Syntheses and gastric acid antisecretory properties of the H2-receptor antagonist. N-[3-[3-(1-piperidinylmethyl)phenoxy]propyl]thieno[3,4-d]isot hiazol-3-amine 1,1-dioxide and related derivatives” (J Med Chem, 1988).
The source made the active and inactive calls. The calls are words filed in the database; no cut-off is given here.

Assays:
Rattus norvegicus [1] = assay: In vivo inhibitory activity against basal acid secretion in pylorus-ligated rat was determined at a dose of 8 mg/kg; assay type: functional
Outline: (§1)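 Male SD/CD rats (190–260 g), fasted 24 h with water, groups of 10. Pylorus ligated under methohexital (40 mg/kg). Drug in 0.25% aqueous methylcellulose given intraduodenally (1 mL/kg) right after ligation. Killed 4 h later. Gastric juice volume × acid concentration (titration to pH 7.0 with 0.1 N NaOH) gives total acid output, expressed as percent inhibition vs vehicle controls.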

Rattus norvegicus [2] = assay: In vivo inhibitory activity against basal acid secretion in pylorus-ligated rat was determined at a dose of 4 mg/kg; assay type: functional; outline: as §1
Canis familiaris = organism: Canis familiaris; assay: Efficacy against histamine stimulation was determined in dog; assay type: functional; conditions: Canis lupus familiaris
Outline: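 Gastric pouch dogs fasted 18 h with water, baseline from two 15-min samples. Drug in 0.9% saline given by oral gavage 30 min before histamine diphosphate (64 μg/kg base, sc). Samples collected at 15-min intervals and acid titrated to pH 7.0 with 0.1 N NaOH. Total acid output summed over 1 h, percent inhibition vs the same dog's saline run, runs ≥3 days apart.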

Rattus norvegicus [3] = assay: In vivo inhibitory activity against basal acid secretion in pylorus-ligated rat was determined at a dose of 4 mg/kg; Inactive

| Compound | Total acid output (Rattus norvegicus [1]) [%] | Total acid output (Rattus norvegicus [2]) [%] | further results |
| --- | --- | --- | --- |
| Cl.NS(=O)(=O)c1cscc1C(=O)NCCCOc1cccc(CN2CCCCC2)c1.O | 36 | – | – |
| N=C(N)Nc1nc(CSCCNC2=NS(=O)(=O)c3cscc32)cs1 | – | 83 | – |
| Cl.O=S1(=O)N=C(NCCCOc2cccc(CN3CCCC3)c2)c2cscc21 | – | 19 | – |
| CN/C(=C\[N+](=O)[O-])NCCSCc1ccc(CN(C)C)o1 [RANITIDINE] | – | – | ED50 (Canis familiaris): 0.93 mg/kg |
| O=C(c1cccc(OCCCNC2=NS(=O)(=O)c3cscc32)c1)N1CCCCC1 | 94 | – | – |
| NS(=O)(=O)c1cscc1C(=O)NCCCOc1cccc(C=O)c1 | 94 | – | – |
| O=S1(=O)N=C(NCCCOc2cccc(CN3CC=CCC3)c2)c2cscc21 | – | 18 | – |
| Cc1[nH]cnc1CSCCNC1=NS(=O)(=O)c2cscc21 | 87 | – | – |
| O=S1(=O)N=C(NCCCOc2cccc(CN3CCCCC3)c2)c2sccc21 | 12 | – | – |
| O=Cc1cccc(OCCCNC2=NS(=O)(=O)c3cscc32)c1 | – | 89 | Activity (Rattus norvegicus [3]): inactive |
| O=S1(=O)N=C(NCCCOc2ccc(CN3CCCCC3)cc2)c2cscc21 | 21 | – | – |
| CCCN(CCC)Cc1cccc(OCCCNC2=NS(=O)(=O)c3cscc32)c1.Cl | – | 16 | – |
| O=S1(=O)N=C(NCCCOc2cccc(CN3CCCCC3)c2)c2cscc21 | 16 | – | ED50 (Canis familiaris): 0.35 mg/kg |
